For one molecule, Activity, inhibition and fold change (FC) results are on record in ChEMBL document CHEMBL4020714, “Design, synthesis, and evaluation of curcumin derivatives as Nrf2 activators and cytoprotectors against oxidative death” (Eur J Med Chem, 2017).

The target in data set [1] is T1, Nuclear factor erythroid 2-related factor 2 (Homo sapiens) (UniProt Q16236).
T1 sequence (whole entry): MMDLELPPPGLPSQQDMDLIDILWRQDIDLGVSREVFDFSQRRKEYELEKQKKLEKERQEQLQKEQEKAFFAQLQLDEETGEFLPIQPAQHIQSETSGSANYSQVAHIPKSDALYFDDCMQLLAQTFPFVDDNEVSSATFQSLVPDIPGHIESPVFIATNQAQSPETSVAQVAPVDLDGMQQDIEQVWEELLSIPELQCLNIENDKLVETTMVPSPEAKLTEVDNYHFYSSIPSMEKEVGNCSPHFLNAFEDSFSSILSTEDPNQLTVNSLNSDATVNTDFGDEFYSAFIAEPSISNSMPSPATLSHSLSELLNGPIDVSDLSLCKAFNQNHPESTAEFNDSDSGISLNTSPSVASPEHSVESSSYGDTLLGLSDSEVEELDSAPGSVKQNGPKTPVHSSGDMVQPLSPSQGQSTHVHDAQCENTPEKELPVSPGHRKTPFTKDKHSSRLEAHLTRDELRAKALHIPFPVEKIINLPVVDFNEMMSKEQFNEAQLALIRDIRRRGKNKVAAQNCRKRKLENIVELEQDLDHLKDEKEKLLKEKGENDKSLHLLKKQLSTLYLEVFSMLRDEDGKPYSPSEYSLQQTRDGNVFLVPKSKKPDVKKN
Nature of the data set: Activation of Nrf2 in human HepG2 cells assessed as increase in GCLC expression level after 3 hrs by Western blot analysis. The class given is cell-based. The method, boiled down: (§1)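 HepG2 cells (2×10^6/well) treated at the indicated concentrations and times. Whole-cell lysates, or nuclear and cytoplasmic fractions, are prepared and quantified by BCA. Samples are run at 40 μg/lane on 12% SDS-PAGE, transferred to nitrocellulose, probed with specific antibodies and HRP secondary (1/5000), and detected by ECL. Where used, LY294002 (15 μM), SP600125 (25 μM) or DTT (400 μM) is added 1 h before compound.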

For data set [2], the target named is T1, Nuclear factor erythroid 2-related factor 2 (Homo sapiens). As to the kind of experiment: Activation of Nrf2 in human HepG2 cells assessed as increase in GCLC expression level at 5 uM in presence of 15 uM PI3K/Akt inhibitor LY294002 for 1 hr prior to compound treatment by Western blot analysis. In kind it is cell-based. The essentials:
as §1
(In general: Immunoblotting shows a protein as a band on a membrane.)

The test system of data set [3] is HepG2. Nature of the data set: Antioxidant activity against t-BHP-induced oxidative stress in human HepG2 cells assessed as inhibition of intracellular ROS accumulation incubated for 24 hrs followed by t-BHP addition for 3 hrs by DCFH-DA staining based flow cytometric analysis. The class given is functional, cell-based. The essentials: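 HepG2 cells (4×10^5/well) exposed to compound (1.25, 2.5 or 5 μM) or DMSO for 24 h, then to 900 μM t-BHP for 3 h. Cells collected, stained with 3 μM DCFH-DA for 30 min at 37 °C in the dark, washed with PBS, and analysed at once by flow cytometry (FITC channel). Values normalised to the corresponding control.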

The target of data set [4] is Kelch-like ECH-associated protein 1 (Homo sapiens) (UniProt Q14145). As to the kind of experiment: Induction of keap1-dependent Nrf2 stabilization in human HepG2 cells assessed as prolonged half life of Nrf2 at 5 uM pretreated for 3 hrs followed by coincubation with 5 ug/ml cycloheximide for 24 hrs by Western blot analysis relative to control. In kind it is cell-based. The method, boiled down:
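HepG2 cells pretreated with or without 5 μM compound for 3 h, then given 5 μg/mL cycloheximide for the indicated periods (up to 24 h). Total lysates are immunoblotted for Nrf2. Half-life is obtained by fitting a single-phase decay model.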

The target in data set [5] is T1, Nuclear factor erythroid 2-related factor 2 (Homo sapiens). Nature of the data set: Activation of Nrf2 in human HepG2 cells assessed as cytoprotection against t-BHP-induced oxidative cell death at 5 uM incubated for 24 hrs followed by compound removal with subsequent incubation with 900 uM of t-BHP for 6 hrs in presence of 400 uM metal ion chelator EDTA for 1 hr prior to compound treatment by MTT assay. In kind it is cell-based.

Data set [6] has the same target. Nature of the data set: Activation of Nrf2 in human HepG2 cells assessed as increase in HO-1 expression level at 5 uM by Western blot analysis. In kind it is cell-based. To be noted: TDE = time-dependent effect. The essentials:
as §1

The subject of data set [7] is HepG2. As to the kind of experiment: Cytotoxicity against human HepG2 cells assessed as reduction in cell viability at 5 uM after 24 hrs by MTT assay. In kind it is cell-based. The conditions noted are these: hepg2, 24 h. The essentials: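 MTT viability in HepG2 cells (5×10^3/well) after 24 h exposure to compound at 5 μM. Formazan dissolved in DMSO and absorbance read at 570 nm. Mean ± SD of three independent experiments.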

The target in data set [8] is T1, Nuclear factor erythroid 2-related factor 2 (Homo sapiens). Nature of the data set: Activation of Nrf2 in human HepG2 cells assessed as increase in cytosolic Nrf2 expression level at 5 uM after 1 to 6 hrs by Western blot analysis. The class given is cell-based. The method, boiled down:
as §1

The target is the same in data set [9]. Nature of the data set: Activation of Nrf2 in human HepG2 cells assessed as increase in GCLC expression level after 24 hrs by Western blot analysis. The class given is cell-based. The method, boiled down: as §1
Data set [10] shares this target. As to the kind of experiment: Activation of Nrf2 in human HepG2 cells assessed as increase in GCLC expression level at 5 uM by Western blot analysis. The class given is cell-based. To be noted: TDE = time-dependent effect. The essentials: as §1
For data set [11] the target is unchanged. As to the kind of experiment: Activation of Nrf2 in human HepG2 cells assessed as cytoprotection against t-BHP-induced oxidative cell death at 5 uM incubated for 24 hrs followed by compound removal with subsequent incubation with 900 uM of t-BHP for 6 hrs in presence of 15 uM PI3K/Akt inhibitor LY294002 for 1 hr prior to compound treatment by MTT assay. In kind it is cell-based. The method, boiled down:
(§2)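 HepG2 cells (5×10^3/well) seeded and grown 24 h in 1640 medium with 10% FBS at 37 °C and 5% CO2. Compound is added for 24 h, then removed, and cells are challenged with 900 μM t-BHP for 6 h at 37 °C. MTT (0.5 mg/mL) is added for 4 h, formazan dissolved in DMSO, and absorbance read at 570 nm. Where used, inhibitors are added 1 h before compound. Mean ± SD of three independent experiments.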
(Formazan colour is commonly taken as a measure of viable cells.)

Data set [12] has the same target. As to the kind of experiment: Activation of Nrf2 in human HepG2 cells assessed as increase in nuclear Nrf2 expression level at 5 uM after 12 hrs by Western blot analysis. The class given is cell-based. The method, boiled down:
as §1

Data set [13] has as its target c-Jun N-terminal kinase, JNK (Homo sapiens) (UniProt P45983+P53779+P45984). Nature of the data set: Induction of JNK phosphorylation in human HepG2 cells at 5 uM by Western blot analysis. In kind it is cell-based. To be noted: TDE = time-dependent effect. The method, boiled down:
as §1

Data set [14] concerns the target T1, Nuclear factor erythroid 2-related factor 2 (Homo sapiens). Nature of the data set: Activation of Nrf2 in human HepG2 cells assessed as cytoprotection against t-BHP-induced oxidative cell death at 5 uM incubated for 24 hrs followed by compound removal with subsequent incubation with 900 uM of t-BHP for 6 hrs in presence of 100 nM Nrf2 inhibitor TRG for 1 hr prior to compound treatment by MTT assay. In kind it is cell-based. The essentials:
as §2

Data set [15] has the same target. Nature of the data set: Activation of Nrf2 in human HepG2 cells assessed as increase in GCLM expression level after 24 hrs by Western blot analysis. The class given is cell-based. The method, boiled down: as §1
Data set [16] has as its target Keap1/Nrf2 (Homo sapiens) (UniProt Q16236+Q14145). As to the kind of experiment: Inhibition of Keap1/Nrf2 interaction in human HepG2 cells assessed as decrease in Keap1 expression level after 3 hrs in presence of DTT for 1 hr prior to compound treatment by Western blot analysis. In kind it is cell-based. The essentials:
as §1

The target in data set [17] is T1, Nuclear factor erythroid 2-related factor 2 (Homo sapiens). As to the kind of experiment: Activation of Nrf2 in human HepG2 cells assessed as increase in HO-1 expression level after 3 hrs by Western blot analysis. In kind it is cell-based. The method, boiled down:
as §1

The source made the active and inactive calls. The calls are words filed in the database; no cut-off is given here.

Sequence of Keap1/Nrf2 (Homo sapiens) (Q14145 whole entry, looked up, one chain of several): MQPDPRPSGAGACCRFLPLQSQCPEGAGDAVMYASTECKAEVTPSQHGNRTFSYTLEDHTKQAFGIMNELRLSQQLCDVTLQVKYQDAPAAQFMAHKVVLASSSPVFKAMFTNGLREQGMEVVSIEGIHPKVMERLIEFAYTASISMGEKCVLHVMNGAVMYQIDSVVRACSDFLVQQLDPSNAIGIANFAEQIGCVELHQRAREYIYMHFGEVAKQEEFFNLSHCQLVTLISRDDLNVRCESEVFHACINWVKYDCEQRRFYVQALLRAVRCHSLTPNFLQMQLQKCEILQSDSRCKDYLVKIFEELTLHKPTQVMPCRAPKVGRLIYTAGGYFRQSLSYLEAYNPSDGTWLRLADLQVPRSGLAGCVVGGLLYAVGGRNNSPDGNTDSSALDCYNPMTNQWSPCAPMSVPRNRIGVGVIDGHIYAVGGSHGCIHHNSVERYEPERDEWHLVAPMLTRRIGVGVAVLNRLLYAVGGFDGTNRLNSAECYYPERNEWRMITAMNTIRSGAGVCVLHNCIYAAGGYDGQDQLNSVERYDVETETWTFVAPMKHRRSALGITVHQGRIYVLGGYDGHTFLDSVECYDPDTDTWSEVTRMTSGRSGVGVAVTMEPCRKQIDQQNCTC
Sequence of Kelch-like ECH-associated protein 1 (Homo sapiens) (Q14145 whole entry): as the sequence (Q14145 whole entry, looked up, one chain of several) above

For the molecule `CC(C)(C(=O)/C=C/c1ccc(O)c(O)c1)C(=O)/C=C/c1ccc(O)c(O)c1`, the outcome in [1], in data set [8] and in data set [17] was Active. Also, the result in data set [2], in data set [5], in data set [11], in data set [12] and in [14] was inactive. In addition, in the data set on HepG2 [3], the inhibition result is “Dose-dependent effect”. In data set [4], the fold change (FC) came to 2.6. The Activity result in data set [6] is “Tde”; in the data set with HepG2 [7], “Non-Toxic”; in data set [9] it was “Dose-dependent effect”; in [10], “Tde”; in data set [13], “Tde”; in data set [15], “Dose-dependent effect”. Moreover, the inhibition result in data set [16] is “inactive”.
